Calls of active or inactive are those of the source. The calls are words filed in the database; no cut-off is given here.
Legend:
[1] = Displacement of [125I]-IMPY from amyloid beta (1 to 42) fibrils after 2 hrs by gamma-counting analysis
Procedure, shortened: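 Competition binding with aggregated Aβ1-42 fibrils and [125I]IMPY (60000−100000 cpm/100 μL) in 0.05% BSA (1 mL total); inhibitors 10⁻⁴−10^−8.5 M in ethanol. Incubated 37 °C for 2 h, then GF/B vacuum filtration with PBS (0.02 M, pH 7.4) washes and γ counting. Three repeats; IC50 converted to Ki by Cheng−Prusoff.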

[2] = species on record: Mus musculus; assay: Binding affinity to amyloid beta plaques in transgenic C57BL6 mouse cortex expressing APP Swedish mutant/PSEN1 at 370 KBq/100 ul after 1 hr by thioflavinS-staining method; conditions: tested as the 18F-labelled form
Procedure, shortened: (§1)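 Paraffin brain sections from 12-month-old Tg mice (C57BL6, APPswe/PSEN1) and age-matched controls, deparaffinized through xylene and graded ethanol, then PBS (0.2 M, pH 7.4) 30 min. Incubated with 18F tracer (370 KBq per 100 μL) 1 h at room temperature, washed in 40% EtOH, rinsed in water, then phosphor plate exposure 2 h. The same sections were afterwards stained with 0.125% thioflavin S in 10% EtOH for 3 min and washed in 40% EtOH.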

[3] = species on record: Mus musculus; assay: Binding affinity to amyloid beta plaques in transgenic C57BL6 mouse hippocampus expressing APP Swedish mutant/PSEN1 at 370 KBq/100 ul after 1 hr by autoradiographic analysis; format: tissue-based; conditions: tested as the 18F-labelled form; procedure, shortened: as §1
[4] = species on record: Mus musculus; assay: Binding affinity to amyloid beta plaques in transgenic C57BL6 mouse cortex expressing APP Swedish mutant/PSEN1 at 370 KBq/100 ul after 1 hr by autoradiographic analysis; conditions: tested as the 18F-labelled form; procedure, shortened: as §1
[5] = species on record: Mus musculus; assay: Binding affinity to amyloid beta plaques in transgenic C57BL6 mouse hippocampus expressing APP Swedish mutant/PSEN1 at 370 KBq/100 ul after 1 hr by thioflavinS-staining method; format: tissue-based; conditions: tested as the 18F-labelled form; procedure, shortened: as §1

SMILES | Ki [1] | Activity [2] | Activity [3] | Activity [4] | Activity [5]
CN(C)c1ccc(-c2nc3cc(OCCF)ccc3o2)cn1 | 2.7 nM | Active | Active | Active | Active
CN(C)c1ccc(-c2nc3cc(OCCOCCOCCF)ccc3o2)cn1 | 9.9 nM | Active | Active | Active | Active
CNc1ccc(-c2nc3ccc(OCCOCCF)cc3s2)cn1 | 29.7 nM |  |  |  | 

From ChEMBL document CHEMBL2177098, “Synthesis and evaluation of novel ¹⁸F labeled 2-pyridinylbenzoxazole and 2-pyridinylbenzothiazole derivatives as ligands for positron emission tomography (PET) imaging of β-amyloid plaques” (J Med Chem, 2012)
